Ecoli rRNA inh: inhibitors of bacterial rRNA selective over humanized ribosomes; E. coli WT GFP vs humanized-ribosome RFP mutants, fluorescence, 24 h; active compounds read low; DMSO median 0, no signal -100; GFP signal change (wild-type ribosome), % (test concentration not listed); hit rate 1.6% among 350,000; AID 720706;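 active = significant combined selectivity score with lowered wild-type GFP, culture density cut under 30%, mutant RFP and density less affected; inactive = any of these conditions unmet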
ERAP1 HTS inh: blocks human ERAP1 aminopeptidase activity | inhibition, % at 10.7 µM | recombinant ERAP1, Leu-AMC fluorescence, 60 min | Q9NZ08 | hit rate 0.15% among 340,000;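 active = mean replicate inhibition of at least 30%, or all replicates individually reaching that 30% level; inactive = mean below 30% and not every replicate reaching it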
Target sequence (Q9NZ08 whole entry, looked up): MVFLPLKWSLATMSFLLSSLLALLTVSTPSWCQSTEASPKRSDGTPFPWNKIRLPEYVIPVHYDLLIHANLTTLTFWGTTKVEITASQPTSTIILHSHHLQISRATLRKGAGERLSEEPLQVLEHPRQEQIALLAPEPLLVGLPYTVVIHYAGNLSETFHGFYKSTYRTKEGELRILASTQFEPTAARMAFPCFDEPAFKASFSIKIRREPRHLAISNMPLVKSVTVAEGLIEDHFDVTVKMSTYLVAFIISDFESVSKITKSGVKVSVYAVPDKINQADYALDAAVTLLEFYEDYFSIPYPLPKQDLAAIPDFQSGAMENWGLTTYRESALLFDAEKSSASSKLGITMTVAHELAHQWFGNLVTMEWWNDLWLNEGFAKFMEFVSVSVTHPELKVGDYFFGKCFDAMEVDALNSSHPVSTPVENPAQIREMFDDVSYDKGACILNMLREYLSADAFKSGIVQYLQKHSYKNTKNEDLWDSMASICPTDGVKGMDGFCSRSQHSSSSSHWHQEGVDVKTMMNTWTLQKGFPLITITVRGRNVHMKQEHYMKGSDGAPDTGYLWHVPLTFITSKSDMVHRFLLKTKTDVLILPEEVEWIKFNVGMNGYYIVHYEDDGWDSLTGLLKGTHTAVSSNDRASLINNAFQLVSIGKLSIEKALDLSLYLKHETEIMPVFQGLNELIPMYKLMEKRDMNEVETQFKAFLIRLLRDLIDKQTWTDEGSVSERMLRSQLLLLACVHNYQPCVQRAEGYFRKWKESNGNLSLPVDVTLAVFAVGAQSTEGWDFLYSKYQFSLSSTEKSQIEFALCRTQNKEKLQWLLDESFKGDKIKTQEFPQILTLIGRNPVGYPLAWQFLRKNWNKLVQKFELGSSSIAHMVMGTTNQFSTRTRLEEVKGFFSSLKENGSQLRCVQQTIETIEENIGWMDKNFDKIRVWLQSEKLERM
FGF22 binding: binders of recombinant human FGF22 by thermal shift | Q9HCT0 | SYPRO orange fluorescence; percent of sucrose octasulfate shift, DMSO zero | activity (Tm shift, normalised), % at 9.99 µM | hit rate 1.5% among 340,000;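 active = mean Tm shift, scaled 0 neutral to 100 positive control, at about 1.3% or above, every replicate too, limit read from the data; inconclusive = no clear call, values can overlap the other calls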
Cneo AK release: Cryptococcus neoformans lysis via adenylate kinase release; AID 651654; hit rate 0.2% among 360,000; C. neoformans lysis, adenylate kinase release luminescence, 4 h; normalised: neutral wells 0, clomiphene wells 100; lysis activity, % at 15 µM;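 active = mean lysis activity across replicates of at least 80%, whatever share of replicates individually reach that level; inactive = mean lysis activity below 80%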
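Material – log-phase Cryptococcus neoformans yeast cells · Input – 5 × 10^6 yeast cells/mL · Medium – fresh YPD growth medium · Doses – single compound concentration per well · Timing – static 4 h at 37 °C with compound, 1 h detection · Detection – adenylate kinase release luminescence · Read-out – signal increase indicating cell lysis · Control set – Clomiphene as positive lysis control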
Env fusion inh: inhibitors of HIV Env-mediated cell fusion. HeLa-JRFL Env/CEM21 cell fusion, luciferase. inhibition, % at 12.3 µM. hit rate 1.1% among 360,000;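 active = mean replicate inhibition score of at least 50 and every replicate individually at or above 50; inconclusive = only one of the two criteria met; inactive = mean below 50 and not all replicates reaching 50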
PGC1a acetyl inh: PGC1a acetylation modulation, inhibitor mode; AID 651687; hit rate 0.17% among 350,000; inhibition, % at 15.6 µM; U2OS PGC1a acetylation, AlphaScreen anti-acetyl-lysine; with virally co-expressed GCN5 acetyltransferase;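 active = every replicate shows inhibition of at least 40%; inconclusive = mean inhibition at least 40% but some replicate below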
AID977621: growth inhibition of wild-type GFP E. coli, dose response, H69 mutant RFP, cherry-pick. shares compounds with Ecoli rRNA inh. E. coli wild-type GFP strain growth, fluorescence, 24 h. activity change, negative = inhibition at 50 µM. 1,900 tested, under 10 active;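 active = Wild-type ribosome reporter drop at least double the humanized mutant ribosome reporter drop, growth loss under a set limit; inconclusive = no clear call, values can overlap the other calls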;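 also: wild-type GFP and H69 mutant RFP strains grown together 50/50 in each well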
AID977628: E. coli growth inhibition, wild-type GFP versus h24 humanized RFP strain, dose response, h24 mutant RFP vs wild-type GFP, cherry-pick | 1,900 tested, under 10 active | E. coli WT GFP strain growth, fluorescence, 24 h | shares compounds with Ecoli rRNA inh | activity change, negative = inhibition at 50 µM;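 active = compound lowering the normal-ribosome reporter at least twice as much as the humanized-ribosome reporter, growth loss under a set limit; inconclusive = no clear call, values can overlap the other calls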;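 also: wild-type GFP and h24 humanized RFP strains co-cultured 1 to 1 per well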
Large screens that a line does not name were inactive (follow-up assays come after a bar, where shown). Sampled rows, rich in hits. Any-hit rate of the full collection: about 3.5%.

O=C(Nc1cccc(Cl)c1)N1C[C@H]2[C@@H](c3ccccc31)[C@@H](CO)N2C(=O)c1ccncc1	Ecoli rRNA inh -23.0 (no result: Env fusion inh) | AID977628 inconclusive
Cc1noc(C)c1S(=O)(=O)Nc1ccc2c(c1)CC(=O)N([C@@H](C)CO)C[C@H](C)[C@@H](CN(C)Cc1ccc(Cl)c(Cl)c1)O2	none
O=C(CSc1nnc(CNC(=O)c2ccccc2F)o1)Nc1ccc2c(c1)OCCO2	none (no result: Ecoli rRNA inh, ERAP1 HTS inh, FGF22 binding)
O=C(NNC(=O)c1ccccc1-n1cccc1)c1ccccc1	none (no result: Ecoli rRNA inh, ERAP1 HTS inh, FGF22 binding, Env fusion inh)
COC(=O)c1cc(C(=O)Cc2ccccc2)c[nH]1	Ecoli rRNA inh -22 (no result: Cneo AK release, PGC1a acetyl inh) | AID977621 inactive
COCC(=O)N(C)C[C@@H]1Oc2cc(C#CC(C)C)ccc2S(=O)(=O)N([C@H](C)CO)C[C@H]1C	none
COc1cccc(NC(=O)N(C)C[C@H]2Oc3cc(-c4ccccc4F)ccc3S(=O)(=O)N([C@@H](C)CO)C[C@@H]2C)c1	none
C/C(=N\NC(=O)c1cccc(S(=O)(=O)N2CCOCC2)c1)c1ccc(C#N)cc1	none (no result: PGC1a acetyl inh)
Cc1ccc(C2NC(c3ccc(C)cc3)C(C)C(=O)C2C)cc1 (stereo unspecified)	Ecoli rRNA inh -27.4 (no result: Cneo AK release, PGC1a acetyl inh) | AID977621 inactive | AID977628 inactive
CC12CN3CC(C)(CN(C1)C3c1ccc3c(c1)OCO3)C2=O (stereo unspecified)	none (no result: Cneo AK release, Env fusion inh)
Cn1c(=O)c2c(ncn2CC(O)CNc2ccc(F)cc2)n(C)c1=O (stereo unspecified)	Ecoli rRNA inh -27.3 (no result: Cneo AK release) | AID977621 inactive | AID977628 inactive
O=C(N/C(=C/c1ccccc1)C(=O)N1CCCCC1)c1ccc(Br)o1	none
Cc1cc(NCc2ccccn2)n2nc(C)c(-c3ccccc3)c2n1	Ecoli rRNA inh -47 (no result: Cneo AK release, PGC1a acetyl inh) | AID977621 inactive | AID977628 inconclusive
Cc1ccccc1CNC(=O)c1[nH]c(C(F)(F)F)nc1-c1ccccc1	none (no result: Ecoli rRNA inh, Env fusion inh)
Cc1csc2c(N3CCC(C(=O)O)CC3)ncnc12	Ecoli rRNA inh -32 (no result: Cneo AK release, PGC1a acetyl inh) | AID977628 inconclusive
O=C(Nc1nc2ccccc2n1CCN1CCOCC1)c1ccccc1	Ecoli rRNA inh -16 | AID977621 inactive | AID977628 inactive
O=C(Nc1ccccc1F)N1C[C@@H]2[C@H](c3ccccc31)[C@@H](CO)N2C(=O)Cc1ccccc1	Ecoli rRNA inh -43.6 (no result: Env fusion inh) | AID977628 inconclusive
C[C@@H]1CCCCO[C@H](CN(C)C)[C@H](C)CN([C@H](C)CO)C(=O)c2cc(NC(=O)Nc3cccc4ccccc34)ccc2O1	none | AID977621 inactive
O=C(NCc1ccncc1)c1ccc(N2CCCC2)c([N+](=O)[O-])c1	none (no result: Cneo AK release)
Cc1cccc(C(=O)NC(=O)Nc2c(C)cc(C)nc2C)c1	none (no result: Cneo AK release)
Cc1ccc(-c2csc3ncnc(NS(=O)(=O)c4ccc(Cl)cc4)c23)cc1	none
CCN(CC)CCCN(C(=O)c1ccco1)c1nc(-c2ccc(C)cc2)cs1	Ecoli rRNA inh -34 | AID977621 inconclusive | AID977628 inconclusive
O=C(CC1C(=O)N(c2ccc(Cl)cc2)C(=S)N1CCc1ccncc1)Nc1ccc(F)cc1 (stereo unspecified)	Ecoli rRNA inh -21.2, FGF22 binding 2.3 (no result: Env fusion inh) | AID977621 inactive
O=C(C1Cc2ccccc2CN1C(=O)c1ccccc1)N1CCN(c2ccccc2)CC1 (stereo unspecified)	Ecoli rRNA inh -22.5 | AID977621 inactive | AID977628 inactive
COc1ccc(-c2nc3ccccc3c(=O)n2NC(=O)Cc2ccccc2)cc1	none
CC(C)NC(=O)N1C[C@@H]2[C@H](c3ccccc31)[C@@H](CO)N2C(=O)c1ccc(F)cc1	none (no result: Env fusion inh)
C[C@H]1CN([C@@H](C)CO)C(=O)c2cc(N(C)C)ccc2O[C@H]1CN(C)C(=O)Nc1ccc2c(c1)OCO2	none
C[C@@H]1CCCCO[C@H](CN(C)C)[C@H](C)CN([C@@H](C)CO)C(=O)c2cc(NC(=O)Nc3cccc4ccccc34)ccc2O1	Ecoli rRNA inh -36 | AID977621 inactive | AID977628 inactive
COc1ccc(Oc2ccc(C(F)(F)F)cc2NC(=O)CC(CC(=O)O)c2ccccc2)cc1 (stereo unspecified)	Ecoli rRNA inh -35.6 | AID977621 inactive
C[C@@H]1CCCCO[C@@H](CN(C)C)[C@H](C)CN([C@@H](C)CO)C(=O)c2cc(NC(=O)Nc3cccc4ccccc34)ccc2O1	none | AID977621 inactive | AID977628 inactive
c1ccc2c(c1)Nc1cc3ccccc3cc1S2	Ecoli rRNA inh -21 (no result: Cneo AK release) | AID977621 inactive | AID977628 inactive
Cc1cc(/C([O-])=C(/C(=S)Nc2ccc(F)cc2)[n+]2ccccc2)c(C)n1-c1ccc(F)cc1	none (no result: Ecoli rRNA inh, ERAP1 HTS inh, FGF22 binding, Env fusion inh)
C=C1C(=O)OC2CC1C(O)CC(C)=CCCC(C)=CC(O)CC2C (stereo unspecified)	none (no result: Cneo AK release)
Cn1c(CCN2CCOCC2)nc2cc(NC(=O)c3cccs3)ccc21	Ecoli rRNA inh -18.1 (no result: Cneo AK release) | AID977621 inactive | AID977628 inconclusive
COc1cccc(CNC(=O)CCSCc2ccccc2F)c1	Ecoli rRNA inh -29 (no result: Cneo AK release) | AID977621 inactive
CC(OC(=O)CCc1nc2ccccc2c(=O)[nH]1)C(=O)c1ccc(Br)cc1 (stereo unspecified)	Ecoli rRNA inh -23.5 (no result: Env fusion inh, PGC1a acetyl inh) | AID977628 inconclusive
Cc1cccc(C)c1NC(=O)C1(C)CSCC(=O)N1CCOc1ccccc1 (stereo unspecified)	Ecoli rRNA inh -22 (no result: Cneo AK release, PGC1a acetyl inh) | AID977621 inactive | AID977628 inactive
CC(OC(=O)CCc1c[nH]c2ccccc12)C(=O)c1ccccc1 (stereo unspecified)	Ecoli rRNA inh -24.8 (no result: Cneo AK release) | AID977628 inconclusive
Nc1cc(Nc2ccccc2)ccn1	none
COc1cccc(OC)c1CNC(=O)CCSCc1ccccc1F	Ecoli rRNA inh -35 (no result: Cneo AK release) | AID977621 inactive | AID977628 inactive
CN1CCN(C(=O)C[C@@H]2C[C@H]3c4cc(NS(C)(=O)=O)ccc4O[C@H]3[C@@H](CO)O2)CC1	none
CCOc1ccccc1C(=O)N/N=C/c1c[nH]c2ccccc12	none
COCC(C)NC(=O)c1nn(Cc2ccccc2)c(=O)c2ccccc12 (stereo unspecified)	Ecoli rRNA inh -13.0 (no result: PGC1a acetyl inh) | AID977621 inactive | AID977628 inactive
Cc1cc(=O)[nH]c(SCCCOc2ccccc2Cl)n1	none (no result: Ecoli rRNA inh, ERAP1 HTS inh, FGF22 binding)

Assay outcomes (PubChem)
